Results on 7 substances are retold here after publication PMC4757811 (Biochemistry, 2015).

One experiment relates to p130Cas. In words: Cas phosphorylation in 293T cells, Western blot. Format: cell-based. The conditions noted are these: 293T cells cotransfected with Brk and Cas. The method in brief: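 293T cells were cotransfected with V5-His-tagged p130Cas and Flag-tagged wild-type or mutant Brk using polyethylenimine, then harvested 48 h later in RIPA buffer with inhibitors. Lysates were analysed by SDS-PAGE and PVDF Western blotting. Probes were anti-phospho-p130Cas (Tyr249), anti-p130Cas and anti-Flag.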

Experiment [1] has as its system Erk1/2. It is filed as cell-based. The following applies: 293T cells, serum starved, 10 ng/mL EGF for 2.5 min. The method in brief: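 293T cells were PEI-transfected with Flag-Brk (wild-type or mutant) and serum-starved overnight. They were then stimulated with 10 ng/mL EGF for 2.5 min, lysed in RIPA buffer with inhibitors, and resolved by SDS-PAGE on PVDF. Blots were probed for phospho-Erk1/2 (Thr202/Tyr204), total Erk1/2 and Flag.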

The test system of another experiment is β-catenin. In words: β-catenin phosphorylation and binding, immunoprecipitation from 293T cells. It is filed as cell-based. The following applies: 293T cells coexpressing β-catenin; for binding to β-catenin (in words): Flag antibody; for phosphorylation of β-catenin (in words): anti-phosphotyrosine; for binding and phosphorylation of β-catenin (in words): compared to wild-type Brk. The method in brief:
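Flag-tagged β-catenin was coexpressed with Flag-Brk (wild-type or mutant) in 293T cells by PEI transfection, and lysates were made 48 h later in RIPA buffer. Lysate (1 mg/mL) was precleared on protein G agarose (1 h, 4 °C), incubated with 1 µg anti-β-catenin (1 h, 4 °C), then captured on protein G for 4 h at 4 °C. After three RIPA washes, SDS elution and blotting, membranes were probed with anti-phosphotyrosine and anti-β-catenin, then reprobed with anti-Flag for Brk association.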

The subject of experiment [2] is Erk1/2. The experiment can be described thus: Erk1/2 phosphorylation in 293T cells, Western blot. Format: cell-based. The following applies: not serum starved. The method in brief:
(§1)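 293T cells (1×10^6) transfected 24 h after plating with Flag-tagged wild-type or mutant Brk using polyethylenimine. Lysed 48 h post-transfection in RIPA buffer (pH 7.5) with protease and phosphatase inhibitors, then SDS-PAGE and PVDF blotting.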
(Immunoblotting shows a protein as a band on a membrane.)

The next experiment has as its system ErbB2. The experiment can be described thus: ErbB2 interaction, co-immunoprecipitation. Format: binding. The following applies: 293T cells cotransfected with ErbB2 and Brk; ErbB2 immunoprecipitated. The method in brief: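 Flag-tagged wild-type or mutant Brk and full-length ErbB2 were co-transfected into 293T cells with polyethylenimine (8 μL per μg DNA in 150 mM NaCl), 24 h after plating. Cells were lysed at 48 h in RIPA buffer with protease/phosphatase inhibitors. Lysate (1 mg/mL) was precleared on protein G agarose, then taken with 1 μg anti-ErbB2 (1 h, 4 °C) and protein G (4 h, 4 °C). After washing, blots were probed with anti-ErbB2 and anti-Flag.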

The next experiment relates to MCF-10a cells. In words: Growth of stable MCF-10a cells. The conditions noted are these: MCF-10a stable cells; compared to Brk WT. It is filed as cell-based.
A further experiment has as its system STAT3. In words: STAT3 phosphorylation in 293T cells, Western blot. It is filed as cell-based. The conditions noted are these: compared to control cells or wild-type Brk. Put shortly:
as §1

The test system of experiment [3] is NIH-3T3 cells. The experiment can be described thus: Anchored growth of stable NIH-3T3 cells. Format: cell-based. The following applies: NIH-3T3 stable cells, 20 000 cells plated in duplicate; hemocytometer. The method in brief: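 NIH-3T3 lines stably expressing wild-type or mutant Brk were made by MSCV-PIG retroviral infection with 8 µg/mL Polybrene. Selection used puromycin (2 µg/mL) from 48 h postinfection, and lines with equivalent GFP expression were used. Cells (20 000) were plated in duplicate in 12-well plates. At each time point over several days they were trypsinized and counted by hemocytometer. Representative of three experiments; standard deviations shown.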

In experiment [4] the test system is NIH-3T3 cells. In words: Nonanchored growth of stable NIH-3T3 cells. Format: cell-based. The conditions noted are these: NIH-3T3 stable cells, low attachment plates, day 6, triplicate. The method in brief: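 NIH-3T3 lines stably expressing Brk were made by retrovirus with puromycin selection and matched for GFP expression. Cells (20 000) were seeded in triplicate in 24-well low-attachment plates. On day 6 they were centrifuged, resuspended in trypsin and counted by hemocytometer. Representative of two experiments; standard deviations shown.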

In a further experiment the test system is SkBr3 cells. In words: Growth of stable SkBr3 cells. It is filed as cell-based.
A further experiment relates to Akt and Erk1/2. In words: Akt and Erk1/2 activation in SkBr3 cells. It is filed as cell-based. The following applies: SkBr3 breast cancer cells.
A further experiment has as its system Akt. In words: Akt phosphorylation in 293T cells, Western blot. It is filed as cell-based. The conditions noted are these: phospho-Akt (Ser473). The method in brief:
as §1

Turning to “L16F: Brk mutant, SH3 domain, identified in clear cell renal cell carcinoma”, in the experiment on p130Cas, the “expression of Brk upon coexpression with Cas (in words)” value was “decreased expression” and the “phosphorylation of Cas (in words)” value was “decreased phosphorylation of Cas”. In the experiment with Erk1/2 [1], the “Erk1/2 phosphorylation after EGF stimulation (in words)” value is “no appreciable difference between wild-type and L16F Brk following stimulation with EGF”. Moreover, in the experiment with β-catenin, the “binding to β-catenin (in words)” value was “decreased interaction with the protein” and the “phosphorylation of β-catenin (in words)” value was “not able to phosphorylate β-catenin”. Also, in the experiment with Erk1/2 [2], the “Erk1/2 phosphorylation (in words)” value is recorded as “increased phosphorylation of Erk1/2 compared to wild-type Brk”. Besides, the “interaction with ErbB2 (in words)” value in the experiment on ErbB2 was “increased interaction with ErbB2 compared to wild-type Brk”. The “proliferation (in words)” value in the experiment with MCF-10a cells was “reduced proliferation relative to wild-type Brk”.
Consider “V253M: Brk mutant, kinase domain, identified in head and neck squamous cell carcinoma”, for which the “phosphorylation of STAT3 (in words)” value in the experiment with STAT3 is recorded as “decrease in phosphorylation of STAT3”.
In the case of “R131L: Brk mutant, SH2 domain, found in gastric cancer”, the “phosphorylation of Cas (in words)” value with p130Cas was “greater phosphorylation of Cas compared to wild-type Brk”. In addition, the “binding and phosphorylation of β-catenin (in words)” value with β-catenin was “greater binding and phosphorylation of β-catenin as compared to wild-type Brk”.
Take “WT: Flag-tagged wild-type full length Brk (PTK6)”: the “anchored cell growth (in words)” value in the experiment on NIH-3T3 cells [3] is recorded as “increased cell growth compared to empty vector cells”. Besides, the “nonanchored cell growth (in words)” value in the experiment with NIH-3T3 cells [4] is recorded as “increase in nonanchored growth”.
Consider “L343F: Brk mutant, kinase domain, identified in cutaneous squamous cell carcinoma”, for which the “phosphorylation of Cas (in words)” value with p130Cas is “greater phosphorylation of Cas compared to wild-type Brk”. In the experiment with SkBr3 cells, the “anchored or nonanchored cell growth (in words)” value is “no increase in anchored or nonanchored cell growth”. Besides, the “binding and phosphorylation of β-catenin (in words)” value in the experiment with β-catenin is “greater binding and phosphorylation of β-catenin as compared to wild-type Brk”. Moreover, the “activation of Akt and Erk1/2 (in words)” value in the experiment on Akt and Erk1/2 is “increased activation of both Akt and Erk1/2”.
“N317S: Brk mutant, kinase domain, identified in ovarian carcinoma”: the “Akt phosphorylation (in words)” value in the experiment on Akt is “still phosphorylated”. In the experiment with β-catenin, the “binding to β-catenin (in words)” value is given as “bound normally to β-catenin” and the “phosphorylation of β-catenin (in words)” value is listed as “unable to phosphorylate the protein”. For the same substance, the “Erk1/2 phosphorylation (in words)” value in the experiment with Erk1/2 [2] was “still phosphorylated”. In the experiment with STAT3, the “phosphorylation of STAT3 (in words)” value is listed as “decrease in phosphorylation of STAT3”.
Regarding “P450L: Brk mutant, C-terminal tail adjacent to the inhibitory tyrosine, identified in pancreatic cancer”, in the experiment on NIH-3T3 cells [3], the “anchored cell growth (in words)” value is recorded as “did not survive past Day 6”.
